Experimental findings from ChEMBL document CHEMBL2331158, “Isocoumarin derivatives and benzofurans from a sponge-derived Penicillium sp. fungus” (2013) are described below.

One assay deals with Bacillus cereus. In words: Antibacterial activity against Bacillus cereus ACCC 11077 assessed as growth inhibition after 18 hrs by broth dilution method. The conditions noted are these: ACCC 11077, 18 h. (In general: Broth dilution looks for growth in wells or tubes with falling amounts of substance.)
The next assay deals with Staphylococcus aureus. As to the kind of experiment: Antibacterial activity against Staphylococcus aureus ATCC 27154 assessed as growth inhibition after 18 hrs by broth dilution method. The conditions noted are these: ATCC 27154, 18 h. Type of assay: functional. The method in brief:
(§1)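 Conventional broth dilution assay, run across a panel of nine bacterial strains (Gram-positive and Vibrio species included), with ciprofloxacin as the positive control.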

The next assay concerns K562. As to the kind of experiment: Cytotoxicity against human K562 cells assessed as cell viability after 6 days by MTT assay. Type of assay: functional, cell-based.
Another assay deals with Vibrio parahaemolyticus. In words: Antibacterial activity against Vibrio parahaemolyticus ATCC 17802 assessed as growth inhibition after 18 hrs by broth dilution method. Type of assay: functional. Conditions: ATCC 17802, 18 h. The method in brief: as §1
Another assay relates to A549. As to the kind of experiment: Cytotoxicity against human A549 cells assessed as cell viability after 6 days by MTT assay. Type of assay: functional, cell-based.
Another assay relates to HL-60. As to the kind of experiment: Cytotoxicity against human HL60 cells assessed as cell viability after 6 days by MTT assay. Type of assay: functional, cell-based. For orientation: Formazan colour is commonly taken as a measure of viable cells.
The next assay deals with Staphylococcus. In words: Antibacterial activity against Staphylococcus albus ATCC 8799 assessed as growth inhibition after 18 hrs by broth dilution method. It counts as functional. Conditions: ATCC 8799, 18 h. The method in brief:
as §1

Converted amounts (≈) assume the structure as drawn. The source made the active and inactive calls. No cut-off for these calls is given here.

For orientation: MIC means the lowest concentration that inhibits growth of the organism.

Consider `Cc1oc2c(O)cc(O)cc2c1C=O` [PENICIFURAN C], for which the MIC with Bacillus cereus was 12.5 µM (≈ 2.4 µg/mL); with Staphylococcus aureus, 12.5 µM (≈ 2.4 µg/mL); with Vibrio parahaemolyticus it was over 25 µM; in the assay on Staphylococcus, 25 µM (≈ 4.8 µg/mL). Also, the result in the assay with K562, in the assay with A549 and with HL-60 was inactive.
In the case of `O=c1oc(CO)c(CO)c2cc(O)cc(O)c12` [PENICIMARIN F], the minimal inhibitory concentration (MIC) with Bacillus cereus was over 25 µM; in the assay on Staphylococcus aureus it was 12.5 µM (≈ 2.98 µg/mL); in the assay with Vibrio parahaemolyticus it was over 25 µM; with Staphylococcus, over 25 µM. Also, the result with K562, with A549 and with HL-60 was inactive.
Consider `CC(=O)c1coc2c(O)cc(O)cc12` [PENICIFURAN D], for which the minimum inhibitory concentration (MIC) was 25 µM (≈ 4.8 µg/mL) with Bacillus cereus, over 25 µM in the assay on Staphylococcus aureus, 25 µM (≈ 4.8 µg/mL) in the assay with Vibrio parahaemolyticus and 25 µM (≈ 4.8 µg/mL) with Staphylococcus. The result in the assay on K562, with A549 and in the assay with HL-60 was inactive.
In the case of `C[C@H](O)CCC[C@@H]1Cc2cccc(O)c2C(=O)O1` [ASPERGILLUMARIN B], the MIC in the assay with Bacillus cereus was over 25 µM; in the assay with Staphylococcus aureus, over 25 µM; in the assay on Vibrio parahaemolyticus it was over 25 µM; in the assay with Staphylococcus, 12.5 µM (≈ 3.13 µg/mL). The result in the assay with K562, in the assay with A549 and in the assay with HL-60 was inactive.
With `CC(=O)CCC[C@@H]1Cc2cccc(O)c2C(=O)O1` [ASPERGILLUMARIN A], the minimum inhibitory concentration (MIC) in the assay on Bacillus cereus was over 25 µM; with Staphylococcus aureus, over 25 µM; with Vibrio parahaemolyticus, over 25 µM; in the assay with Staphylococcus, 12.5 µM (≈ 3.1 µg/mL). Also, the outcome in the assay on K562, with A549 and in the assay with HL-60 was inactive.
In the case of `COc1cc(O)cc2c(CO)c(C)oc12` [PENICIFURAN A], the minimum inhibitory concentration (MIC) with Bacillus cereus turned out to be 12.5 µM (≈ 2.6 µg/mL); with Staphylococcus aureus, 25 µM (≈ 5.21 µg/mL); in the assay with Vibrio parahaemolyticus, 25 µM (≈ 5.21 µg/mL); in the assay with Staphylococcus it was 3.13 µM (≈ 0.652 µg/mL). In addition, the outcome in the assay on K562, in the assay on A549 and with HL-60 was inactive.
For `CC(O)c1coc(=O)c2c(O)cc(O)c(O)c12` (stereo not given), the MIC in the assay with Bacillus cereus is 6.25 µM (≈ 1.49 µg/mL); with Staphylococcus aureus, 12.5 µM (≈ 2.98 µg/mL); with Vibrio parahaemolyticus, 6.25 µM (≈ 1.49 µg/mL); in the assay with Staphylococcus it was over 25 µM. The outcome in the assay with K562, in the assay with A549 and with HL-60 was inactive.
Consider `COc1cc(O)cc2c(COC(C)=O)c(C)oc12` [PENICIFURAN B], for which the MIC in the assay on Bacillus cereus was over 25 µM; in the assay with Staphylococcus aureus, over 25 µM; in the assay on Vibrio parahaemolyticus, over 25 µM; in the assay with Staphylococcus, 12.5 µM (≈ 3.13 µg/mL). Further, the result in the assay on K562, with A549 and with HL-60 was inactive.
Take `O=C(O)c1cn(C2CC2)c2cc(N3CCNCC3)c(F)cc2c1=O` [CIPROFLOXACIN]: the MIC in the assay with Bacillus cereus is 0.625 µM (≈ 0.207 µg/mL); with Staphylococcus aureus, 0.16 µM (≈ 0.053 µg/mL); in the assay with Vibrio parahaemolyticus, 0.16 µM (≈ 0.053 µg/mL); with Staphylococcus, 0.312 µM (≈ 0.103 µg/mL).
